Assay outcomes: PubChem BioAssay, The Scripps Research Institute Molecular Screening Center
Hits are enriched below; roughly 2% of the tested compounds scored in any of these assays.
ASAP1 inh – blocks human ASAP1-stimulated Arf1 GTP hydrolysis | Q9ULH1 | AID 624377 | inhibition, % at 16.5 µM | GDP FP detection | hit rate 0.19% among 360,000; in the data active means inhibition above about 25%
MBD2 DNA inh – MBD2-methylated oligo binding inhibition | Q9UBB5 | TR-FRET, MBD2 binding to methylated oligonucleotide | inhibition, % at 4.4 µM | hit rate 0.31% among 370,000 | AID 686964; in the data active means inhibition above about 13%
TCR CD3 inh – blocks the human TCR-CD3 interaction; TAMRA-labeled TCR probe fluorescence, biochemical; inhibition, % at 9.4 µM; hit rate 0.37% among 360,000; AID 651800; in the data active means inhibition above about 19%;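 further: recombinant mutant TCR 2C K166C tagged with TAMRA read by polarization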
LEDGF integ inh – blocks HIV-1 LEDGF/p75-dependent DNA integration; TR-FRET IN-LEDGF/p75 DNA integration, Eu/Cy5; inhibition, % at 3.7 µM; hit rate 0.64% among 370,000; AID 743269;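 active means inhibition above the screen-wide mean plus 3 SD, cut at about 13% in these data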;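 further: signal is the Cy5 over europium emission ratio at 671 and 618 nm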
UHRF1 MBD2 ctr – human UHRF1 methylated DNA binding inhibitors | hit rate 0.75% among 370,000 | Q96T88 | AID 687016 | inhibition, % at 4.4 µM | UHRF1 binding to methylated oligo, TR-FRET; in the data active means inhibition above about 21%;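 further: UHRF1 SRA domain binding a hemimethylated CpG hairpin DNA probe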
Target sequence (Q96T88 whole entry, looked up, the tested form may be a part): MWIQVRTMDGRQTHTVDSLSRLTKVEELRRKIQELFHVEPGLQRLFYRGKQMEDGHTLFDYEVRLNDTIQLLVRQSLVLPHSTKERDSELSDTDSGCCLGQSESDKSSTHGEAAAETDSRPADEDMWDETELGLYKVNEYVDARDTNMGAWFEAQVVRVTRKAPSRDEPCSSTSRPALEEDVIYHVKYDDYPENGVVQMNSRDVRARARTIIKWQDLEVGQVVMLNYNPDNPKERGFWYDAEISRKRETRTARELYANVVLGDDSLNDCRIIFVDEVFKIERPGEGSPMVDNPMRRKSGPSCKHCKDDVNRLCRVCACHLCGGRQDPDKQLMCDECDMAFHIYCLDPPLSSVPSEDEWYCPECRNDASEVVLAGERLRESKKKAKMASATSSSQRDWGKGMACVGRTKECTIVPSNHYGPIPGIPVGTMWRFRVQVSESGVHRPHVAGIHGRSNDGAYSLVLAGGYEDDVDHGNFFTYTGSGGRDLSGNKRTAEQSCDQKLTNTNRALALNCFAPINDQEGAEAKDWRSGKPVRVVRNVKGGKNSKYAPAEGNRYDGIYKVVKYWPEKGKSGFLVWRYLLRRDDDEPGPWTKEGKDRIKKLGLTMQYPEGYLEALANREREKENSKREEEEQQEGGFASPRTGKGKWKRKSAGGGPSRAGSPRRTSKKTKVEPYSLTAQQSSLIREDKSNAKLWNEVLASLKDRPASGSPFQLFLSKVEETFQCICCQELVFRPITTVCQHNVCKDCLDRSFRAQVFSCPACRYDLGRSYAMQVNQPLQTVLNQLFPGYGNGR
ARFGAP1 inh – inhibits rat ARF GTPase activating protein 1 | inhibition, % at 16.5 µM | Arfgap1-stimulated ARF1 GTP hydrolysis, GDP FP detection | hit rate 0.26% among 360,000;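 active means inhibition above a per-plate limit, mean inhibition of low control wells plus 3 SD, cut at about 25% in these data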
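Material: rat Arfgap1 catalytic domain, aa 1-136; also added: human ARF1(Δ1-17)-GTP substrate; compound dosing: one concentration, 16.5 µM, DMSO 1.26%; incubation: GTP hydrolysis reaction 2 h at 25 °C; measured by: Tracer-displacement fluorescence polarization with EDTA stop, 620/688 nm; evaluation: % inhibition from polarization; repeats: one replicate per compound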
Each line names hits and unclear results; the compound was inactive in the other large screens.

C/C(=N\Nc1cccc(C(=O)O)c1)c1cc2ccccc2o1	none
CCOC(=O)N1CCN(C(=O)C2CCC(CNS(=O)(=O)c3ccccc3)CC2)CC1 (configuration not stated)	none
Cc1ccc(Cc2c(-c3ccccc3)nc3c4ccccc4ccn23)cc1	none
O=C(CN1C(=O)NC2(CCCCCC2)C1=O)Nc1ccc(OC(F)(F)F)cc1	none
OC(c1ccccc1)(c1ccccc1)C1CCN(CCCOc2cccc(F)c2)CC1	none
Cc1cccc(N2CCN(C(=O)CCC(=O)N3CC(C)Oc4ccccc43)CC2)c1C (configuration not stated)	TCR CD3 inh 20
Nc1nc(/C=C/c2ccc(F)cc2)nc(-c2ccccc2O)n1	none
CCOC(=O)C1(Cc2ccc(OC)cc2)CCN(C(=O)[C@@H]2CCCN2C(C)=O)CC1	none
Cc1cc(C(=O)COC(=O)c2cccc(NS(C)(=O)=O)c2)c(C)n1CC1CCCO1 (configuration not stated)	none
COc1ccccc1C(=O)NNC(=O)c1ccccc1	none
OC(CNCc1ccccc1)Cn1ccc2ccccc21 (configuration not stated)	UHRF1 MBD2 ctr 27
O=c1cc(CN2CCOCC2)c2cc(Cl)c(O)cc2o1	UHRF1 MBD2 ctr 40.2
C#CCNC(=O)C[C@H]1C[C@@]2(C(=O)OC)C(=C[C@H](COCc3ccccc3)O[C@@H]2C)N(Cc2ccccc2)C1=O	none (no result: ASAP1 inh, TCR CD3 inh, ARFGAP1 inh)
CN(C)c1ccc(C=c2c3ccccc3n3c2c2c([n+]3C)CCCC2)cc1	UHRF1 MBD2 ctr 38
Cc1cccc(C)c1NC(=O)COc1ccc2c(C)c(Cc3ccccc3)c(=O)oc2c1C	UHRF1 MBD2 ctr 64
O=[N+]([O-])c1ccc(CSc2nnc3ccccn23)cc1	none
CC(C=NNc1ccc([N+](=O)[O-])cn1)=Cc1ccccc1	none
Cc1cc(C(=O)NP(=O)(N2CCOCC2)N2CCOCC2)c(C)n1-c1ccc(Br)cc1	UHRF1 MBD2 ctr 21
CCCCNS(=O)(=O)CC1NCc2cc(OC)ccc21 (configuration not stated)	none (no result: ASAP1 inh, TCR CD3 inh, ARFGAP1 inh)
COC(=O)[C@]12CCCCC=C1N(Cc1ccc(OC)cc1)C(=O)[C@@H]2CC(=O)NCc1cccc(C(F)(F)F)c1	none (no result: ASAP1 inh, TCR CD3 inh, ARFGAP1 inh)
Cc1[nH]c2ccccc2c1CN1CCc2ccccc2C1	MBD2 DNA inh 14, UHRF1 MBD2 ctr 21
Cc1cc(Cl)ccc1OCC(=O)OCC(=O)NCCNC(=O)COC(=O)COc1ccc(Cl)cc1C	LEDGF integ inh 20
COc1ccc(C(=O)/C(=C/N(C)C)S(=O)(=O)c2ccccc2)cc1	UHRF1 MBD2 ctr 55
Cc1c(C(=O)NCc2cccs2)oc2ccc(Br)cc12	none
O=C(NNc1ccccc1[N+](=O)[O-])Nc1ccc(Cl)c(Cl)c1	none
Cc1ccccc1NC1=CC(=O)CC(C)(C)C1	none
S=C(NCc1ccccc1)NC1CCSc2ccccc21 (configuration not stated)	UHRF1 MBD2 ctr 24
CC1(c2ccc(O)cc2)NC(=O)N(c2ccccc2)N1 (configuration not stated)	UHRF1 MBD2 ctr 24
CCC(C)N(C(=O)COC(=O)CNC(=O)c1sc2ccccc2c1Cl)C1CCS(=O)(=O)C1 (configuration not stated)	UHRF1 MBD2 ctr 21
Cc1cccc(CN2[C@H](COCc3ccccc3)C=CS2(=O)=O)c1	none
COc1ccc2nc3c(nc2c1)CCCC3	none
S=C(NCc1ccccc1)NCc1cccc(Cl)c1	none
C[C@H]1CN([C@@H](C)CO)C(=O)CCCn2cc(nn2)CO[C@@H]1CN(C)S(=O)(=O)c1ccc(Cl)cc1	none
CC(NC(=O)c1ccc(Cl)c(S(=O)(=O)NC2CC2)c1)c1ccco1 (configuration not stated)	none
COc1ccccc1-n1c(SCC(=O)NC(C)(C)C)nc(O)c(Cc2ccccc2)c1=O	UHRF1 MBD2 ctr 22
CCOC(=O)c1sc2nc(-c3ccco3)c3c(c2c1N)CC(C)(C)OC3	LEDGF integ inh 42
Cc1ccc(-c2nc3ccc(Br)cn3c2CC(C)(C)C)cc1	none
CC(=O)NN1C(=O)c2ccccc2NC1c1ccoc1 (configuration not stated)	none
Cc1cc(C)c2nc3sc(C(=O)N4CCOCC4)c(N)c3cc2c1	UHRF1 MBD2 ctr 37
COC(=O)[C@]12C[C@H](CC(=O)NCC3CCCCC3)C(=O)N(Cc3cccc4ccccc34)C1=C[C@H](C(C)C)O[C@@H]2C1CC1	none (no result: ASAP1 inh, TCR CD3 inh, ARFGAP1 inh)
Cc1[nH]n(-c2cccc(Cl)c2)c(=O)c1-c1ccccc1	UHRF1 MBD2 ctr 38.7
CCCN1CCc2c(sc(NC(=S)NC(=O)c3ccccc3)c2C#N)C1	MBD2 DNA inh 15
Cc1ccc(NC(=O)/C(=C\c2cccnc2)NC(=O)c2ccccc2)cc1	UHRF1 MBD2 ctr 21
COc1ccc(-n2c(SCc3ccc([N+](=O)[O-])cc3)nnc2-c2ccccc2)cc1	none
O=C(/C=C1\NC2(CCCC2)Cc2ccccc21)C(=O)N/N=C/c1ccc(O)c(O)c1	TCR CD3 inh 28
O=C(NCCN1CCCCC1)Nc1ccc(F)cc1F	UHRF1 MBD2 ctr 22.7
CSc1nc(-c2ccc(Cl)cc2)nn1S(=O)(=O)c1ccccc1	UHRF1 MBD2 ctr 21
COC1=C(Br)C(=O)c2ncccc2C1=O	ASAP1 inh 47, LEDGF integ inh 15
Cc1cccc(C)c1NC(=O)C1(C)CCC(=O)N1c1cc(C(C)(C)C)nn1C (configuration not stated)	UHRF1 MBD2 ctr 22
COc1ccc(/C=N/NC(=O)c2ccc(N(C)S(=O)(=O)c3ccccc3)cc2)c(OC)c1	UHRF1 MBD2 ctr 32
CCN(c1ccccc1)S(=O)(=O)c1ccc(Cl)c(NC(=O)CN2C(=O)NC3(CCCC3)C2=O)c1	none
Cc1ccc(C(=O)NCc2nnc(SCC(=O)Nc3sc4c(c3C#N)CCCC4)n2C)cc1	ARFGAP1 inh 25
Cc1ccccc1CN1CCCCC(NC(=O)c2cc(-c3ccccc3)no2)C1=O (configuration not stated)	none (no result: ASAP1 inh, TCR CD3 inh, ARFGAP1 inh)
Cc1cc2c(cc1C)-c1nnnn1C(N1CCCCC1)C(=O)N2 (configuration not stated)	none
Fc1ccc(Cn2nnnc2CN2CCN(C3CCCCC3)CC2)cc1	UHRF1 MBD2 ctr 48
Cc1cccc(N2CCN(c3ccc4cc(S(=O)(=O)N5CCCCC5)ccc4n3)CC2)c1C	UHRF1 MBD2 ctr 23
CN(C)C1=NC[C@H](Cc2ccccc2)N1CCCC1CCCCC1	none
CCCC#Cc1cnc2c(c1)C(=O)N([C@H](C)CO)C[C@H](C)[C@@H](CN(C)C(=O)CCN1CCCCC1)O2	UHRF1 MBD2 ctr 24.4
O=C(c1ccc(=O)oc1)N1CCCc2ccccc21	LEDGF integ inh 21.5
COc1ccc(S(=O)(=O)Nc2cccc(S(=O)(=O)NC3=NCCC3)c2)cc1[N+](=O)[O-]	none
O=C(Nc1ccc(F)cc1)OCc1cn(Cc2cccc(F)c2F)nn1	none (no result: ASAP1 inh, TCR CD3 inh, ARFGAP1 inh)
CC(Oc1ccc2c(c1)oc(=O)c1ccccc12)C(=O)NCCN1CCOCC1 (configuration not stated)	none
COc1ccc(-c2oc3cc(O)c(OC)c(O)c3c(=O)c2OC)cc1	none
O=C(c1ccccc1)N1CCCc2ccccc21	UHRF1 MBD2 ctr 20.8
